pEC50: −log10 of the molar value.
Columns and labels:
[1] = target: T1, Metabotropic glutamate receptor 5 (Homo sapiens, UniProt P41594); assay: Fold potentiation in CHO cells overexpressing human metabotropic glutamate receptor 5; assay type: functional, cell-based
Outline: (§1)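 FLIPR calcium assay in CHO cells transfected with human or rat mGluR5. Compound added with a low glutamate concentration (300 nM), measuring increase in response; compound alone (up to 100 µM) checked for agonist activity.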
Target sequence in this assay (P41594 21-1212 limits assumed): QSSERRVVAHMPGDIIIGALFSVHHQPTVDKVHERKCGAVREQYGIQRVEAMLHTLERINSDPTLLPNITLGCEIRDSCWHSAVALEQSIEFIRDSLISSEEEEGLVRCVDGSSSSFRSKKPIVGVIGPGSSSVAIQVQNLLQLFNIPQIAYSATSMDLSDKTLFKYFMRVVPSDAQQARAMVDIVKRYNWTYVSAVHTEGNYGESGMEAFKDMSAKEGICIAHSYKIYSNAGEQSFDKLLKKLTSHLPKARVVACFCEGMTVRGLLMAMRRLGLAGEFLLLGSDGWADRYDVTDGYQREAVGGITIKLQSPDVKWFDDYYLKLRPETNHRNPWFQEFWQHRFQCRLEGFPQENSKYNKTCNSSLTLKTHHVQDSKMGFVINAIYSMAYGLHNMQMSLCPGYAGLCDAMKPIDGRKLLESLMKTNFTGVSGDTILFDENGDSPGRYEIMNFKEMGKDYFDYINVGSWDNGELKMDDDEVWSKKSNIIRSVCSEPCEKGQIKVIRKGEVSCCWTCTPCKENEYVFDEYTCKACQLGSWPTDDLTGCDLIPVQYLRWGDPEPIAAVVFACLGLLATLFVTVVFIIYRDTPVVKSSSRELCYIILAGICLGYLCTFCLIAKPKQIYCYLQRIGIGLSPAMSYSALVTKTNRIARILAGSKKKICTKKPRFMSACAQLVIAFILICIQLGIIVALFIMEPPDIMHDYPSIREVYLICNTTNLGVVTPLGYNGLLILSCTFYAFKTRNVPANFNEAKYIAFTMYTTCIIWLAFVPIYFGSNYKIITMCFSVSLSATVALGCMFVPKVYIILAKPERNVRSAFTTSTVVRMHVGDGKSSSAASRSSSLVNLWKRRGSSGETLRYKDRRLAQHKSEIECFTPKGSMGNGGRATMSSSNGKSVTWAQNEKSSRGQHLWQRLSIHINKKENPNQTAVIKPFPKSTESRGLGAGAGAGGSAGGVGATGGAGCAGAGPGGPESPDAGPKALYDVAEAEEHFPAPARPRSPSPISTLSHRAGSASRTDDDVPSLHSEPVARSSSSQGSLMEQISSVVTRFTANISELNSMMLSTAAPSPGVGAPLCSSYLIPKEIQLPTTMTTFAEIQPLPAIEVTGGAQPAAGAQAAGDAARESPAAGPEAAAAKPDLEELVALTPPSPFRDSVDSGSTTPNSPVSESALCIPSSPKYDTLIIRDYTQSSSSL

[2] = target: Metabotropic glutamate receptor 5 (Rattus norvegicus, UniProt P31424); assay: Effective concentration against metabotropic glutamate receptor 5 of rat; outline: as §1
[3] = target: T1, Metabotropic glutamate receptor 5; assay: Effective concentration against metabotropic glutamate receptor 5 of human transfected into CHO cells; assay type: cell-based; outline: as §1
Target sequence in this assay (P41594 whole entry): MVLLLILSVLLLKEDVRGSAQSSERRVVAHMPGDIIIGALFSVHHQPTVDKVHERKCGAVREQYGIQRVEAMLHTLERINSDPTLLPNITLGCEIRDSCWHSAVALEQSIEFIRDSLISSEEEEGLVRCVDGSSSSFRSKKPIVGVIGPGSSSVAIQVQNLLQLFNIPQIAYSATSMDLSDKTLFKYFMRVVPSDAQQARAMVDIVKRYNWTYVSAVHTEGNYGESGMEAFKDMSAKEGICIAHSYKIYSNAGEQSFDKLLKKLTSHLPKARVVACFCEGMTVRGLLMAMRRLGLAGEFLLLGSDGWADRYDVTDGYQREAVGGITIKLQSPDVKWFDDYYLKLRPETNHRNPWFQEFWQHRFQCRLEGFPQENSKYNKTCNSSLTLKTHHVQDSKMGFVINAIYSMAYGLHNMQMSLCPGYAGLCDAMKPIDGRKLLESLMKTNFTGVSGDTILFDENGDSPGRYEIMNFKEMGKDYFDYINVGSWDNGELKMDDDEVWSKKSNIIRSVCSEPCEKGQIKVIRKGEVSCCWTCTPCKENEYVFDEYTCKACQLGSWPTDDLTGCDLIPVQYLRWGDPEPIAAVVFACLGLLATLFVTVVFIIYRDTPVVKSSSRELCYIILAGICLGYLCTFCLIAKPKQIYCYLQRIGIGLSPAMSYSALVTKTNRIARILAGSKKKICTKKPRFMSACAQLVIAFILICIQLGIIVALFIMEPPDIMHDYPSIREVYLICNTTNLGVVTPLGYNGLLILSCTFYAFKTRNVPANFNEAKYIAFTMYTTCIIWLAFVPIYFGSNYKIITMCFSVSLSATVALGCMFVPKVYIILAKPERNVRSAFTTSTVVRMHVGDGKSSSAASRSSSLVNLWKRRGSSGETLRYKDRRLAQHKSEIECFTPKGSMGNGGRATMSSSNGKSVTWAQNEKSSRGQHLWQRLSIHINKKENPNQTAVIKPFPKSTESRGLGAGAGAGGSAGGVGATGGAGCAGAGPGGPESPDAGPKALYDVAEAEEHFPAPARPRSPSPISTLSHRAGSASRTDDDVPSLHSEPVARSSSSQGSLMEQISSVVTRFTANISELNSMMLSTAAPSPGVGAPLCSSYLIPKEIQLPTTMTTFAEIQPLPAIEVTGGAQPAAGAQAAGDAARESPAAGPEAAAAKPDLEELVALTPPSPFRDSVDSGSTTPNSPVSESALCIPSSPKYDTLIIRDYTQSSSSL

[4] = target: Metabotropic glutamate receptor 5 (Rattus norvegicus) (UniProt P31424); assay: Fold potentiation towards rat metabotropic glutamate receptor 5; assay type: functional; outline: as §1
Sequence of Metabotropic glutamate receptor 5 (Rattus norvegicus) (P31424 21-1203 limits assumed): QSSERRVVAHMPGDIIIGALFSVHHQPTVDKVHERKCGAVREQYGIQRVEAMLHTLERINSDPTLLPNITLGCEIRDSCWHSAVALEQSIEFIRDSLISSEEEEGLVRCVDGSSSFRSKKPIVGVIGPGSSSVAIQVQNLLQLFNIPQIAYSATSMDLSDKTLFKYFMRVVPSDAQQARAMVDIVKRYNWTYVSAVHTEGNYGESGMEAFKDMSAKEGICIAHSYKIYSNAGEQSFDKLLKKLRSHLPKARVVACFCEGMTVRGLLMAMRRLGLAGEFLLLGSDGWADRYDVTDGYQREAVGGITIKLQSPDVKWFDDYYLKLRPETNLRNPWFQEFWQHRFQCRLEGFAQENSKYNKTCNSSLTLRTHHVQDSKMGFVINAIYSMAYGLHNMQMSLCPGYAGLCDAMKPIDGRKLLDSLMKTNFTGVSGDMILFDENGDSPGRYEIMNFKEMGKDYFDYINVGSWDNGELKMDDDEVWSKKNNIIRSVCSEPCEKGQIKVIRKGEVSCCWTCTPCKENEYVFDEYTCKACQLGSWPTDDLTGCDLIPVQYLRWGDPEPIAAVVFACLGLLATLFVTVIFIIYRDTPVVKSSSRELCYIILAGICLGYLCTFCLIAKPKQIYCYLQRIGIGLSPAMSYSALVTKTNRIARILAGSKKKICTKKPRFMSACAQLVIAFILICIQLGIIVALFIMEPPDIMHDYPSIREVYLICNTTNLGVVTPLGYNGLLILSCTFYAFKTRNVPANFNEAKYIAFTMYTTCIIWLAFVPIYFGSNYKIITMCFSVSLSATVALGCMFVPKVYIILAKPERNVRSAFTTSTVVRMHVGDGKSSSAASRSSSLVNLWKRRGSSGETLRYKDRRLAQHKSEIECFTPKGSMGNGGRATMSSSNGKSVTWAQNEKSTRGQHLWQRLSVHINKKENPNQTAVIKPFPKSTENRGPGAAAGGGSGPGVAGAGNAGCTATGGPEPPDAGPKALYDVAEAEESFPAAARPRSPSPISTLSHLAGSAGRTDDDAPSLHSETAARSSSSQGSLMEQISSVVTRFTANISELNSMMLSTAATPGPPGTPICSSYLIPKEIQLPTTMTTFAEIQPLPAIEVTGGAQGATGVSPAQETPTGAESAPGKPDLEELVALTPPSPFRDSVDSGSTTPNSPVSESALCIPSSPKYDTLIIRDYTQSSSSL

Sequence of Metabotropic glutamate receptor 5 (Rattus norvegicus, UniProt P31424) (P31424 whole entry): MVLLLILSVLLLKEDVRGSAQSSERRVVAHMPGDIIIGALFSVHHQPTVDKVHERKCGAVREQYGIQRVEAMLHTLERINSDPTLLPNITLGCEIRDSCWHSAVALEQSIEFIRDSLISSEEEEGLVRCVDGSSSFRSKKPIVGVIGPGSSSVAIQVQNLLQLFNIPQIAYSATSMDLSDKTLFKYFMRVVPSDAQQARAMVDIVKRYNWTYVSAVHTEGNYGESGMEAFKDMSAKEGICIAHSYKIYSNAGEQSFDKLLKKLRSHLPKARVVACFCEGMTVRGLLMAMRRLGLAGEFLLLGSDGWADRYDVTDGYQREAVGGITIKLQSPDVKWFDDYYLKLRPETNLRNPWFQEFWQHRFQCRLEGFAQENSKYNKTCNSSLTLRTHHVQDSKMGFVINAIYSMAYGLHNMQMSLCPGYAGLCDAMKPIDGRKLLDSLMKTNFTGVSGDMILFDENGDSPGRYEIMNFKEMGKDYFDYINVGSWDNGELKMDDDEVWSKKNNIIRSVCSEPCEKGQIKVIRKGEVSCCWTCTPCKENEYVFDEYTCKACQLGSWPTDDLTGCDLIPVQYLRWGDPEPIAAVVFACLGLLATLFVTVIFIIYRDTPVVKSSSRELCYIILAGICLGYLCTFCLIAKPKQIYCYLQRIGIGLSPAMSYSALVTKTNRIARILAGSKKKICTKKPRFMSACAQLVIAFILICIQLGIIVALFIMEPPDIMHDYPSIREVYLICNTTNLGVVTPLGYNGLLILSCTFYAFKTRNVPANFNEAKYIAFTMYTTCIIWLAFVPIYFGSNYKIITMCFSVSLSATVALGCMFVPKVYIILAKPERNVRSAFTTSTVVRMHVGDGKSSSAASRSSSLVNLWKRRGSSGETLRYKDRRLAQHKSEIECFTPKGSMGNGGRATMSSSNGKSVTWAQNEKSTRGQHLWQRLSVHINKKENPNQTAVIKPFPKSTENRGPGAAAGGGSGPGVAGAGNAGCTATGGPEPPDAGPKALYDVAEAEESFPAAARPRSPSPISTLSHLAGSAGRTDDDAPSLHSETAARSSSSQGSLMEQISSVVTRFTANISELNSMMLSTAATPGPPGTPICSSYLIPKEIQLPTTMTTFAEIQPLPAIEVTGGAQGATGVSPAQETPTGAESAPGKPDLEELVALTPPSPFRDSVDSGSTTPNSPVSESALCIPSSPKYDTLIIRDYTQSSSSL

Row | SMILES | Potentiation [1] | pEC50 [2] | pEC50 [3] | Potentiation [4]
1 | O=C(Nc1cc(-c2ccccc2)nn1-c1ccccc1)c1ccc(F)c(F)c1 | 2.6 | 7.70 | 8.00 | 6.4
2 | O=C(Nc1ccc(Cl)cc1CN1C(=O)c2ccccc2C1=O)c1ccccc1O | 7 | – | – | –
3 | O=C(Nc1ccc(Br)cc1CN1C(=O)c2ccccc2C1=O)c1ccccn1 | 6 | – | 6.13 | –
4 | O=C(Nc1cc(-c2ccccc2)nn1-c1ccccc1)c1ccccc1 | 5 | 6.52 | 7.40 | 5
5 | O=C(Nc1cc(-c2ccccc2)nn1-c1ccccc1)c1ccc(C(F)(F)F)cc1 | 5.2 | 7.70 | 7.72 | 6.8
6 | O=C(Nc1cc(-c2ccccc2)nn1-c1ccccc1)c1ccccc1Cl | 3.7 | – | 5.60 | –
7 | Cc1ccccc1C(=O)Nc1cc(-c2ccccc2)nn1-c1ccccc1 | 0.9 | – | < 5.00 | –
8 | Cc1ccc(C(=O)Nc2cc(-c3ccccc3)nn2-c2ccccc2)cc1 | 9 | 7.40 | 7.52 | 10.9
9 | O=C(Nc1cc(-c2ccccc2)nn1-c1ccccc1)c1ccccc1O | 0.9 | < 5.00 | < 5.00 | 0.9
10 | Cc1cccc(C(=O)Nc2cc(-c3ccccc3)nn2-c2ccccc2)c1 | 9 | 7.00 | 7.05 | 9.4
11 | O=C(Nc1cc(-c2ccccc2)nn1-c1ccccc1)c1cccc(F)c1 | 2.6 | 7.19 | 7.70 | 7.7
12 | Fc1cccc(/C=N/N=C/c2cccc(F)c2)c1 | 3 | – | 8.63 | –
13 | O=C(Nc1cc(-c2ccccc2)nn1-c1ccccc1)c1cccs1 | 2.9 | 6.40 | 6.70 | 5.3
14 | O=C(Nc1cc(-c2ccccc2)nn1-c1ccccc1)c1ccccn1 | 3.6 | 6.23 | 6.54 | 8

Other lines, results leading:

Row | Potentiation [1] | pEC50 [2] | pEC50 [3] | Potentiation [4] | SMILES
15 | 2.5 | 5.54 | 5.74 | 3.7 | O=C(Nc1cc(-c2ccccc2)nn1-c1ccccc1)c1ccsc1
16 | 4.3 | 6.40 | 6.70 | 4.8 | O=C(Nc1cc(-c2ccccc2)nn1-c1ccccc1)c1cnccn1
17 | 2.9 | 7.30 | 7.52 | 8 | O=C(Nc1cc(-c2ccccc2)nn1-c1ccccc1)c1ccc(F)cc1
18 | 4 | – | – | 4.3 | N#Cc1cccc(C(=O)Nc2cc(-c3ccccc3)nn2-c2ccccc2)c1
19 | 5 | 7.00 | 7.70 | 4.9 | O=C(Nc1cc(-c2ccccc2)nn1-c1ccccc1)c1ccc(Cl)cc1
20 | 5.4 | 6.70 | 7.40 | 3.3 | O=C(Nc1cc(-c2ccccc2)nn1-c1ccccc1)c1cccc(Cl)c1
21 | 7 | – | 6.61 | – | O=C(Nc1ccc(Cl)cc1CN1C(=O)c2ccccc2C1=O)c1ccccn1
22 | 6.4 | 7.00 | 7.12 | 6.3 | O=C(Nc1cc(-c2ccccc2)nn1-c1ccccc1)c1ccccc1F
